{"data": "Published values gathered from unrelated publications", "target": "Calcium/calmodulin-dependent protein kinase type 1 (CAMK1, Homo sapiens, UniProt Q14012)"}
{"SMILES": "Cc1ccc(NC(=O)c2ccnc(C(F)(F)F)c2)cc1-c1cc(OCCO)nc(N2CCOCC2)c1", "assay": "binding", "conditions": "1 µM", "endpoint": "remaining binding", "value": "100%"}
{"SMILES": "CC#CC(=O)N1CCC[C@H]1c1nc(-c2ccc(C(=O)Nc3ccccn3)cc2)c2c(N)nccn12", "assay": "enzyme activity, inhibitor", "conditions": "1 µM", "endpoint": "inhibition", "value": "26%"}
{"SMILES": "COc1ccc2oc(-c3ccc4nc(N)oc4c3)c/c(=N\\c3ccccc3NC(=O)CCN)c2c1", "assay": "binding", "conditions": "1 µM", "endpoint": "remaining binding", "value": "70%"}
{"SMILES": "C1=C/COCc2cc(ccc2OCCN2CCCC2)Nc2nccc(n2)-c2cccc(c2)COC/1", "assay": "binding", "conditions": "0.1 µM", "endpoint": "remaining binding", "value": "65%"}
{"SMILES": "C=CC(=O)N1CCC([C@@H]2CCNc3c(C(N)=O)c(-c4ccc(Oc5ccccc5)cc4)nn32)CC1", "assay": "enzyme activity, inhibitor", "conditions": "1 µM", "endpoint": "inhibition", "value": "7%"}
{"SMILES": "CCCCC(=O)Nc1ccc(-c2ccc3ncn(CCC)c(=O)c3c2)cn1", "assay": "binding, competition with immobilised ligand", "conditions": "0.5 µM", "endpoint": "remaining binding", "value": "88%"}
{"SMILES": "C[C@H]1CC[C@H](n2c3cnccc3c3cnc(Nc4ccc5c(n4)CCN(C(=O)CO)C5)nc32)CC1", "assay": "cell-free assay", "conditions": "1 µM", "endpoint": "remaining signal", "value": "45%"}
{"SMILES": "Cc1cc(O)c(-c2ccc([C@@H](C)CN(C)C)cc2)c2c1[nH]c(=O)c1sccc12", "assay": "cell-free assay, inhibitor", "conditions": "0.1 µM, lysate", "endpoint": "inhibition", "value": "2.27%"}
